This is an account of results in ChEMBL document CHEMBL4480459, “Acylated Lignans Isolated from Brachanthemum gobicum and Their Trypanocidal Activity” (J Nat Prod, 2019).

In this experiment the test system is Trypanosoma congolense. Description: Trypanocidal activity against bloodstream form of Trypanosoma congolense IL3000 after 72 hrs by CellTiter-Glo reagent-based luminescence assay. It counts as functional, organism-based. As to conditions: IL3000, 72 h. Summed up:
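BSF parasites maintained daily in HMI-9 medium. Compounds serially diluted 5-fold in HMI-9 from 25 μg/mL to 1.6 ng/mL and incubated with trypanosomes for 72 h. Viability read by luminescence after CellTiter-Glo addition; IC50 calculated from the dilution series. Pentamidine as positive control.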
The term IC50 denotes the concentration that inhibits the measured activity by half. A higher IC50 goes with a need for much substance. Turning to `COc1cc([C@@H]2Oc3c(OC)cc(/C=C/C=O)cc3[C@H]2COC(=O)CC(C)C)ccc1O`, the IC50 worked out at 2.4 µM. That is a single-digit micromolar value.
Regarding `COc1cc([C@@H]2Oc3c(OC)cc(/C=C/COC(C)=O)cc3[C@H]2COC(C)=O)ccc1O`, it took 16.2 µM to reach half-maximal inhibition (IC50).
Compound `COc1cc([C@@H]2Oc3c(OC)cc(/C=C/COC(=O)CC(C)C)cc3[C@H]2COC(=O)CC(C)C)ccc1O` yielded an IC50 of 13.4 µM. The IC50 values of the last two compounds are within 1.5-fold of each other.
With `COc1cc([C@@H](OC)[C@H](O)COC(=O)CC(C)C)ccc1O` the figure was over 25 µM.
On to `COc1cc([C@@H]2Oc3c(OC)cc(/C=C/C=O)cc3[C@H]2COC(C)=O)ccc1O`, for which inhibition was half-maximal at 7.6 µM (IC50).
On to `COc1cc([C@@H]2Oc3c(OC)cc(C=O)cc3[C@H]2COC(=O)CC(C)C)ccc1O`, for which the 50% inhibitory concentration (IC50) came to 19.9 µM.
With `COc1cc(/C=C/COC(=O)CC(C)C)ccc1O` the figure was over 25 µM; with `COc1cc([C@@H](O)[C@H](O)COC(=O)CC(C)C)ccc1O`, over 25 µM; with `COc1cc([C@@H]2Oc3c(OC)cc(C(=O)O)cc3[C@H]2COC(=O)CC(C)C)ccc1O`, over 25 µM.
`C=C(C=O)[C@H](COC(=O)CC(C)C)C(c1ccc(O)c(OC)c1)c1ccc(O)c(OC)c1` displayed an IC50 of 2.8 µM.
As to `COc1cc(C(=O)[C@@H](COC(=O)CC(C)C)Oc2ccc(/C=C/COC(=O)CC(C)C)cc2OC)ccc1O`, the half-maximal inhibitory concentration (IC50) was determined as 9.6 µM.
In the case of `COc1cc(C(=O)[C@H](O)COC(=O)CC(C)C)ccc1O` it was over 25 µM.
`COc1cc(C(=O)[C@@H](COC(=O)CC(C)C)c2cc(C=O)cc(OC)c2O)ccc1O` registered an IC50 of over 25 µM.
Take `COc1cc([C@@H](O)[C@@H](COC(=O)CC(C)C)Oc2ccc(/C=C/COC(=O)CC(C)C)cc2OC)ccc1O`: half-maximal inhibition (IC50) required 17.4 µM.
In the case of `COc1cc(/C=C/C=O)ccc1O` [CONIFERYL ALDEHYDE] it was over 25 µM.
In the case of `COc1cc(/C=C/C(=O)O)ccc1O` [FERULATE] it was over 25 µM; in that of `COc1cc(C=O)ccc1O` [VANILLIN], over 25 µM.
